# From PubChem BioAssay AID2292 (The Scripps Research Institute Molecular Screening Center, 2010)
# This is one part of the list. A number with no mark means an inactive call. Calls of active or inactive are those of the source.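 The calls were made as follows: active = mean inhibition across replicates above a set limit taken from the earlier primary screen (cut at about 28% in these data); inactive = the rest.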
# System: Epstein-Barr virus nuclear antigen 1 (EBNA-1) DNA-binding domain, Human herpesvirus 4
# Experiment: EBNA-1 DNA-binding inhibitors, retest, confirmation, biochemical, fluorescence polarization, triplicate (AID 2292);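 also: plate controls were EBNA-1 protein with DMSO for no effect and wells lacking EBNA-1 for full effect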
# Conditions: Recombinant EBNA-1 DBD, Cy5-DNA fluorescence polarization; at 14.8 µM; active compounds read high
# Procedure, shortened: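 Timing: Protein-probe premix 30 min, compound exposure 1 h, room temperature / Material: purified EBNA-1 DNA-binding domain / Detection: FP at Ex 620 nm / Em 688 nm / Replicates: each compound tested in triplicate / Controls: no-protein and protein-only wells / Probe or stimulus: 10 nM Cy5 DNA hairpin / Buffer or medium: Tris-NaCl buffer, pH 7.4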
row,Compound,inhibition
1,O=C(COc1ccc(/C=N/NC(=O)c2ccc(O)cc2)cc1)Nc1ccc([N+](=O)[O-])cc1,51.1% (active)
2,CCOc1cccc(SCc2noc(C(=O)NC(C)C)c2C(=O)O)c1,-11.1%
3,C/C(=N\N=C(N)N)c1ccc(Cl)cc1,2.77%
4,N#Cc1nc(N)nc(N(c2ccccc2)c2ccccc2)n1,-5.35%
5,O=C(CCCn1c(SCC(=O)c2ccc(F)cc2)nc2ccccc2c1=O)NCc1ccco1,16.5%
6,COC(=O)CSc1nc(C)c2ccc(OC)cc2n1,-0.23%
7,Nc1nnc(SCC(=O)Nc2ccc3nc(SCC(=O)Nc4ccccc4)sc3c2)s1,24.9%
8,CC(=O)Nc1ccc(S(=O)(=O)NCC(=O)OCc2cc(=O)oc3ccc4ccccc4c23)cc1,5.47%
9,COc1ccc(NC(=O)NCc2ccc3c(c2)OCO3)c(OC)c1,57% (active)
10,Cc1ccc(C(=O)NNC(=O)c2cc3cc4ccccc4nc3s2)cc1,29.3% (active)
11,N#Cc1ccc(N2Cc3ccccc3/C2=N/C(=O)Nc2ccc(Cl)cc2)cc1,67.7% (active)
12,Cc1ccc(-c2nn(-c3ccccc3)cc2/C=C2\SC(=S)N(CCCCCC(=O)O)C2=O)o1,16.8%
13,O=C(Nc1cccc(NC(=O)c2ccc(Br)cc2)c1)c1ccccc1,20.8%
14,CCC(=O)Nc1ccc(C(=O)Nc2ccc3c(c2)C(=O)N(CC2CCCO2)C3=O)cc1 (stereo not given),58.2% (active)
15,COC(=O)C1=CN(Cc2ccc(OC)cc2)C=C(C(=O)OC)C1c1ccc(O)c(OC)c1,37.1% (active)
